In paper PMC2114617 (The Journal of Cell Biology, 1986):

Experiments:
B16-F10 melanoma cells [1] = test: Inhibition of B16-F10 melanoma cell spreading on fibronectin; type: cell-based, murine; conditions: data not shown
Method in brief: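 Wells coated 60 min at room temperature with human plasma fibronectin (4 μg/ml) in PBS+, then blocked 30 min with heat-denatured BSA. Test peptide in PBS+ was added, with or without 5 μg/ml mAb333. Cells were fixed and %-spread scored by phase contrast (300 cells/well).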

B16-F10 melanoma cells [2] = test: Inhibition of B16-F10 melanoma cell spreading on CS5; type: cell-based, murine; conditions: CS5 substrate; data not shown
BHK fibroblasts = test: Spreading of BHK fibroblasts on fibronectin or its tryptic fragments; type: cell-based, hamster; conditions: substrate-coated protein
Method in brief: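 Wells were coated 60 min at room temperature with human plasma fibronectin or its purified tryptic fragments (90-98% pure), with coating levels expressed in nM. Wells were blocked with heat-denatured BSA.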

Substance | Inhibition of B16-F10 spreading on fibronectin at concentrations up to 1 mg/ml (B16-F10 melanoma cells [1]) | other results
Arg- Asp [RD] | completely inactive | –
Arg-Gly-Pro-Phe-Pro-lle [RGPFPI] | completely inactive | –
GRGD | – | Inhibition of B16-F10 spreading on CS5 (B16-F10 melanoma cells [2]): highly inhibitory
Gly-His-Lys [GHK] | completely inactive | –
SDGR | – | Inhibition of B16-F10 spreading on CS5 (B16-F10 melanoma cells [2]): more active than GRGDS
Thr-Lys-Pro- Arg [TKPR] | completely inactive | –
fibronectin | – | Spreading of BHK cells on fibronectin and fragments (BHK fibroblasts): spread equally well
heparin | no detectable effect | –
insulin A chain: Insulin A chain from Sigma Chemical Co., peptide unrelated to RGDS | completely inactive | –
